Calls of active or inactive are those of the source. The rule behind the calls is not given here.
Legend:
[1] = target: Aggrecan core protein (Bos taurus) (UniProt P13608); assay: Binding affinity to bovine articular cartilage aggrecan at 500 uM by SPR analysis
Outline: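 Aggrecan immobilised on sensor chip, free sites blocked with 1 M ethanolamine pH 8.5. Primary screen as binding level at 500 µM analyte in HBS-P+ running buffer, 30 µL/min, 600 s association, 200 s dissociation. Response corrected against a flow cell without aggrecan; regeneration with 2 M NaCl, 150 s.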

[2] = target: Aggrecan core protein (Bos taurus, UniProt P13608); assay: Binding affinity to bovine articular cartilage aggrecan by SPR analysis
[3] = tested on: H-EMC-SS; assay: Antiproliferative activity against human HEMC-SS cells treated for 24 hrs under hypoxic condition followed by compound wash-out and incubated under normoxic condition for 48 hrs by alamar blue assay; format: functional, cell-based
Outline: (§1)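 HEMC-SS chondrosarcoma cells (DMEM/F12, 10% FCS, gentamicin) seeded 20.10^3/well, adhered overnight; drug dilution series added, final DMSO 0.5%. Exposed 24 h under normoxia (21% O2, 5% CO2, 37°C) or hypoxia (N2, O2<0.3%, 37°C), then washed with PBS and grown 48 h in normoxia. AlamarBlue viability; IC50 = 50% growth inhibition; at least triplicate, mean ± SD.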

[4] = tested on: H-EMC-SS; assay: Antiproliferative activity against human HEMC-SS cells treated for 24 hrs under normoxic condition followed by compound wash-out and incubated under normoxic condition for 48 hrs by alamar blue assay; format: cell-based; outline: as §1
[5] = tested on: H-EMC-SS; assay: Selectivity index, ratio of IC50 for human HEMC-SS cells under normoxic condition to IC50 for human HEMC-SS cells under hypoxic condition; format: functional
[6] = Prodrug activation in pH 7.4 PBS buffer assessed as 15 ug/ml Escherichia coli nitroreductase-mediated corresponding phosphoramidate anion formation by measuring half life at 37 degC in presence of NADPH by RP-HPLC analysis; details: isolated protein
Outline: (§2)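 Recombinant E. coli nitroreductase (final 25 or 15 µg/mL) with prodrug 17 µM and NADPH 0.9 mM final, in 10 mM sodium phosphate pH 7.4, 37°C. Aliquots over 2 h run on C18 RP-HPLC; remaining prodrug from peak area at 322 nm. Enzyme-free NADPH controls run in parallel.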

[7] = Prodrug activation in pH 7.4 PBS buffer assessed as 25 ug/ml Escherichia coli nitroreductase-mediated corresponding phosphoramidate anion formation by measuring half life at 37 degC in presence of NADPH by RP-HPLC analysis; details: isolated protein; outline: as §2
[8] = Prodrug activation in pH 7.4 PBS buffer assessed as 15 to 25 ug/ml Escherichia coli nitroreductase-mediated bis(2-chloroethyl)phosphoramidate anion formation by measuring half life at 37 degC in presence of NADPH by RP-HPLC analysis; details: isolated protein; outline: as §2
[9] = Stability in rabbit plasma at 37 degC after 24 hrs by 31P NMR analysis; format: ADME, cell-free, Oryctolagus cuniculus
Outline: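 Heparinised rabbit blood centrifuged (4°C, 1300 g, 10 min) to give plasma. About 10 mg prodrug in 90 µL CH3CN plus 330 µL plasma, followed by 31P NMR at 37°C over 24 h; peak areas, average of two runs.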

[10] = Chemical stability in pH 7.4 sodium phosphate buffer assessed as drug metabolism at 17 uM at 37 degC after 24 hrs by RP-HPLC analysis; format: physicochemical; details: read-out: Drug metabolism
Outline: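 Prodrug at 17 µM in 10 mM sodium phosphate pH 7.4 with 0.13% DMSO, 37°C. Aliquots over 24 h run directly on C18 RP-HPLC (H2O/ACN gradient with 15 mM TFA). Remaining prodrug calculated from peak area at 322 nm.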

[11] = Prodrug activation in 3 equiv sodium dithionite/CH3CN,/cacodylate buffer at pH 7.4 assessed as bis(2-chloroethyl)phosphoramidate anion formation by measuring half life at 37 degC by 31P NMR analysis; format: physicochemical
Outline: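 Incubation with 3 equiv sodium dithionite in CH3CN/0.1 M cacodylate buffer pH 7.4, probe at 37°C. 31P NMR spectra over 24 h against coaxial Ph3PO reference (26 ppm). Parent loss and phosphoramidate anion formation quantified from peak areas; average of two runs.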

[12] = Chemical stability in 3 equiv sodium dithionite/CH3CN,/cacodylate buffer at pH 7.4 at 37 degC after 24 hrs by 31P NMR analysis; format: physicochemical; details: pH 7.4, 24 h

Sequence of Aggrecan core protein (P13608 whole entry): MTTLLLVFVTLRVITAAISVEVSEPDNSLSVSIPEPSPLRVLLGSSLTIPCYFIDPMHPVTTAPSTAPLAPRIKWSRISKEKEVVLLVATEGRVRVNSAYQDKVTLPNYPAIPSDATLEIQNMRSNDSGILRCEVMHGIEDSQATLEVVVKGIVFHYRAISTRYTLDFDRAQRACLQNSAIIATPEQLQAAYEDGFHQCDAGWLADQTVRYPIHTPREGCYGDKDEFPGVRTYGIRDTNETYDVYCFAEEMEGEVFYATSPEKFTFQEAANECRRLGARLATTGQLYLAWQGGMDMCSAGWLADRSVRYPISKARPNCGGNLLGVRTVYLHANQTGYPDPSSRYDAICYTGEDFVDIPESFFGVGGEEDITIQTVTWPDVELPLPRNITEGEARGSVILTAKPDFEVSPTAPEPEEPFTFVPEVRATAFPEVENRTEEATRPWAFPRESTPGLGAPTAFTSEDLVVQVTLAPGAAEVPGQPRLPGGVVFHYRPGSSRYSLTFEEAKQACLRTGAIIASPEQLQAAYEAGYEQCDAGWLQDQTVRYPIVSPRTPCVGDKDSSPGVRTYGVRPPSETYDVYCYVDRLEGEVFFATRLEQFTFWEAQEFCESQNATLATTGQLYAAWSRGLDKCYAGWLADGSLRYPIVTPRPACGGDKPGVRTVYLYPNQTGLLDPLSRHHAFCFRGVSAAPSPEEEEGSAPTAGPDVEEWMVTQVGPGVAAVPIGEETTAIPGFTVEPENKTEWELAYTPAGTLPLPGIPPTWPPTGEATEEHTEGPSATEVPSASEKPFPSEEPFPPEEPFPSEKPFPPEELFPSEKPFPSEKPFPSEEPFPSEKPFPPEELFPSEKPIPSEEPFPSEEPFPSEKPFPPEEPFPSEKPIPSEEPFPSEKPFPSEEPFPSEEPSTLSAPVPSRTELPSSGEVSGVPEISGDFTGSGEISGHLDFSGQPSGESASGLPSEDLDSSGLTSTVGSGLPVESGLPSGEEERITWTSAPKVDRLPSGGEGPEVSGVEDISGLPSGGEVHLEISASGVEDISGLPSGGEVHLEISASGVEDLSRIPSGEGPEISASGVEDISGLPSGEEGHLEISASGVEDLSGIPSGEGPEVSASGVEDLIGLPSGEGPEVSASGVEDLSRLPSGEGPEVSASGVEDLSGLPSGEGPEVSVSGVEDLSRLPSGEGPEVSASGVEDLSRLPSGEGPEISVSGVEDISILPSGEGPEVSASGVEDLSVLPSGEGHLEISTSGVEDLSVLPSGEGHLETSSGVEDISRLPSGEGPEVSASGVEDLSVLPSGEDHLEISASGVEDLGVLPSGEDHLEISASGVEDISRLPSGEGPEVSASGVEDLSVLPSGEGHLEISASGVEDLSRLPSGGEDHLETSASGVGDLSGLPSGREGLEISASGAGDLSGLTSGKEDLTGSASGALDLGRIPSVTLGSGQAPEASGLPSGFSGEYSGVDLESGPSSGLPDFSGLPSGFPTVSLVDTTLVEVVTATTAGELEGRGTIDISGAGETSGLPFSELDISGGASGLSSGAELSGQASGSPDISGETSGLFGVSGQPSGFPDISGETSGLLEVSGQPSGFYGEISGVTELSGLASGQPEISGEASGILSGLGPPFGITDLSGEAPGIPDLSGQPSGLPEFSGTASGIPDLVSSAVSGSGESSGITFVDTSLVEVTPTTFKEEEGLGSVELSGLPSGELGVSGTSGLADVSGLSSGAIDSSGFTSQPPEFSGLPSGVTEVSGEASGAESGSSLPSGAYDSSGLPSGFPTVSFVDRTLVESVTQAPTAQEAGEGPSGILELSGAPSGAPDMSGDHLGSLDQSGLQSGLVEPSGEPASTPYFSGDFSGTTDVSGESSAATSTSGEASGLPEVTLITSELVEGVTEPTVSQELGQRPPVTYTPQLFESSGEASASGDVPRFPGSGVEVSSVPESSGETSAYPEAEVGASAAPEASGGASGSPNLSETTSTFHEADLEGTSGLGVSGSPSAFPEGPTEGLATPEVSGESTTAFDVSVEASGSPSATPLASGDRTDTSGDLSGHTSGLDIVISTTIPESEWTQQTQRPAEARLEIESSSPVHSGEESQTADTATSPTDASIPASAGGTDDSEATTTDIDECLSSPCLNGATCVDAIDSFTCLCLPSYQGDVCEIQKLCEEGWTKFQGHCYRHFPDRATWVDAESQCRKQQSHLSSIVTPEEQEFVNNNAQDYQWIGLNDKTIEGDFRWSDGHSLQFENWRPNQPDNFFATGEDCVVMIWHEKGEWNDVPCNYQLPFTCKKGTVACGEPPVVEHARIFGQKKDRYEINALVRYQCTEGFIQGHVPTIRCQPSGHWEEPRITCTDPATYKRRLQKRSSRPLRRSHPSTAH
Sequence of Aggrecan core protein (Bos taurus) (P13608 whole entry): as above

Structure (SMILES)	Activity [1]	Kd [2] [µM]	IC50 [3] [µM]	IC50 [4] [µM]	Ratio IC50 [5]	t1/2 [6] [min]	t1/2 [7] [min]	t1/2 [8] [min]	Stability [9]	degraded at 24 h, 17 µM [10] [%]	t1/2 [11] [min]	Stability [12]
Cn1c(COP(=O)(NCCC[N+](C)(C)Cc2ccccc2)N(CCCl)CCCl)cnc1[N+](=O)[O-].[I-] (stereo not drawn)	Active	2990	0.4	5.4	14							
CC[N+](CC)(CC)CCCNP(=O)(OCc1cnc([N+](=O)[O-])n1C)N(CCCl)CCCl.[I-] (stereo not drawn)	Active	3490	1.4	9.7	7							
CC[N+](C)(C)CCCCNP(=O)(OCc1cnc([N+](=O)[O-])n1C)N(CCCl)CCCl.[I-] (stereo not drawn)	Active	2020	1.5	10.2	7							
Cn1c(COP(=O)(NCCCCC[N+](C)(C)Cc2ccccc2)N(CCCl)CCCl)cnc1[N+](=O)[O-].[I-] (stereo not drawn)	Active	2550	2.8	28.9	10							
Cn1c(COP(=O)(NCC[N+](C)(C)Cc2ccccc2)N(CCCl)CCCl)cnc1[N+](=O)[O-].[I-] (stereo not drawn)	Active	2900	1.1	6.4	6							
Cn1c(COP(=O)(NCCC[N+](C)(C)C)N(CCCl)CCCl)cnc1[N+](=O)[O-].[I-] (stereo not drawn)	Active	1290	4.3	29.3	7	15	5					
CC[N+](C)(CCCCNP(=O)(OCc1cnc([N+](=O)[O-])n1C)N(CCCl)CCCl)Cc1ccccc1.[I-] (stereo not drawn)	Active	2100	1.7	40.7	24			< 1	Stable	< 5	< 2	Stable
CC[N+](C)(CCCCCNP(=O)(OCc1cnc([N+](=O)[O-])n1C)N(CCCl)CCCl)Cc1ccccc1.[I-] (stereo not drawn)	Active	3470	0.8	12.9	16							
Cn1c(COP(=O)(NCCCC[N+](C)(C)Cc2ccccc2)N(CCCl)CCCl)cnc1[N+](=O)[O-].[I-] (stereo not drawn)	Active	5270	1.8	18	10							
Cn1c(COP(=O)(NCCBr)NCCBr)cnc1[N+](=O)[O-] [EVOFOSFAMIDE]			0.13	2.9	23							
CC[N+](C)(CC)CCCCNP(=O)(OCc1cnc([N+](=O)[O-])n1C)N(CCCl)CCCl.[I-] (stereo not drawn)	Active	4970	2.4	13.4	6							
Cn1c(COP(=O)(NCCCCC[N+](C)(C)C)N(CCCl)CCCl)cnc1[N+](=O)[O-].[I-] (stereo not drawn)	Active	4220	2.4	25.8	11							
CC[N+](C)(CCCNP(=O)(OCc1cnc([N+](=O)[O-])n1C)N(CCCl)CCCl)Cc1ccccc1.[I-] (stereo not drawn)			2.1	20.8	10							
CC[N+](C)(C)CCCCCNP(=O)(OCc1cnc([N+](=O)[O-])n1C)N(CCCl)CCCl.[I-] (stereo not drawn)	Active	3560	1.5	15.8	11							

From ChEMBL document CHEMBL4270645, “Structure-activity relationship study of hypoxia-activated prodrugs for proteoglycan-targeted chemotherapy in chondrosarcoma” (Eur J Med Chem, 2018)
